In ChEMBL document CHEMBL1146502, “Dimeric flavonol glycoside and galloylated C-glucosylchromones from Kunzea ambigua” (J Nat Prod, 2004) one finds EBV-EA activation relative to control (%) and viability data, which are given here for six compounds.

Holding throughout (type): cell-based
The subject of data set [1] is Raji. As to the kind of experiment: Inhibition of TPA-induced EBV-early antigen activation in human Raji cells assessed as EA activation at 1000 molar ratio after 48 hrs relative to TPA. The following applies: human gammaherpesvirus 4. In short, it runs like this:
(§1)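 Raji cells (EBV genome-carrying, virus nonproducer) were grown in RPMI-1640 with 10% FBS. Cells at 1 × 10⁶/mL were held 48 h at 37 °C with 4 mM n-butyric acid, TPA 20 ng (32 pmol)/mL, and test compound in DMSO, dosed as a mol ratio to TPA. EA-positive cells in smears were scored by indirect immunofluorescence, with ≥500 cells counted, in triplicate. Results are given relative to the butyrate+TPA control (100%).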

Data set [2] relates to Raji. As to the kind of experiment: Inhibition of TPA-induced EBV-early antigen activation in human Raji cells assessed as EA activation at 500 molar ratio after 48 hrs relative to TPA. The following applies: human gammaherpesvirus 4. In short, it runs like this:
as §1

Data set [3] deals with Raji. Put plainly: Inhibition of TPA-induced EBV-early antigen activation in human Raji cells assessed as EA activation at 100 molar ratio after 48 hrs relative to TPA. The following applies: human gammaherpesvirus 4. In short, it runs like this:
as §1

The subject of data set [4] is Raji. Put plainly: Inhibition of TPA-induced EBV-early antigen activation in human Raji cells assessed as EA activation at 10 molar ratio after 48 hrs relative to TPA. The following applies: human gammaherpesvirus 4. The procedure, abridged:
as §1

Data set [5] is described as follows: Cytotoxicity against human Raji cells assessed as cell viability at 1000 molar ratio. To be noted: read-out: Activity.
Data set [6] can be described thus: Cytotoxicity against human Raji cells assessed as cell viability at 500 molar ratio. The following applies: read-out: Activity.
Data set [7] is described as follows: Cytotoxicity against human Raji cells assessed as cell viability at 100 molar ratio. The following applies: read-out: Activity.
The nature of data set [8]: Cytotoxicity against human Raji cells assessed as cell viability at 10 molar ratio. To be noted: read-out: Activity.

Turning to `Cc1c(O)c(Cc2c(O)cc3oc(-c4ccc(O)c(O)c4)c(O[C@@H]4O[C@@H](C)[C@H](O)[C@@H](O)[C@H]4O)c(=O)c3c2O)c2oc(-c3ccc(O)c(O)c3)c(O[C@@H]3O[C@@H](C)[C@H](O)[C@@H](O)[C@H]3O)c(=O)c2c1O` [KUNZEAGIN A], the EBV-EA activation relative to control (%) in the data set on Raji [1] worked out at 4.3%; in the data set on Raji [2], 32.5%; with Raji [3] it was 66.1%; with Raji [4] it was 90.5%. Moreover, the viability at 1000 molar ratio in data set [5] was 70%. For the same compound, the viability at 500 molar ratio in data set [6] stood at 80%. Besides, the viability at 100 molar ratio in data set [7] stood at 80%. Also, in data set [8], the viability at 10 molar ratio worked out at 80%.

Take `CC(C)c1cc(=O)c2c(O)c([C@@H]3O[C@H](CO)[C@@H](O)[C@H](O)[C@H]3OC(=O)c3cc(O)c(O)c(O)c3)c(O)cc2o1`: the EBV-EA activation relative to control (%) with Raji [1] was 5.9%; in the data set on Raji [2], 26.8%; in the data set on Raji [3] it was 70.4%; in the data set with Raji [4], 94.8%. Further, the viability at 1000 molar ratio in data set [5] was 70%. For the same compound, the viability at 500 molar ratio in data set [6] worked out at 80%. In data set [7], the viability at 100 molar ratio was determined as 80%. Moreover, the viability at 10 molar ratio in data set [8] came out at 80%.

Take `CC(C)c1cc(=O)c2c(O)c([C@@H]3O[C@H](CO)[C@@H](O)[C@H](O)[C@H]3O)c(O)cc2o1`: the EBV-EA activation relative to control (%) in the data set on Raji [1] was determined as 4.6%; in the data set on Raji [2], 23.7%; with Raji [3], 65%; in the data set on Raji [4], 91%. The viability at 1000 molar ratio in data set [5] stood at 70%. Besides, the viability at 500 molar ratio in data set [6] came out at 80%. In addition, the viability at 100 molar ratio in data set [7] stood at 80%. Besides, the viability at 10 molar ratio in data set [8] came to 80%.

With `CC(C)c1cc(=O)c2c(O)cc(O)c([C@@H]3O[C@H](CO)[C@@H](O)[C@H](O)[C@H]3OC(=O)c3cc(O)c(O)c(O)c3)c2o1`, the EBV-EA activation relative to control (%) in the data set on Raji [1] amounted to 11.5%; in the data set with Raji [2], 31.6%; in the data set on Raji [3] it was 74.7%; in the data set with Raji [4], 100%. The viability at 1000 molar ratio in data set [5] came out at 70%. Further, the viability at 500 molar ratio in data set [6] stood at 80%. Further, in data set [7], the viability at 100 molar ratio came out at 80%. For the same compound, the viability at 10 molar ratio in data set [8] was determined as 80%.

As for `CC(C)c1cc(=O)c2c(O)cc(O)c([C@@H]3O[C@H](CO)[C@@H](O)[C@H](O)[C@H]3O)c2o1`, the EBV-EA activation relative to control (%) came out at 9.1% in the data set on Raji [1], 29.6% in the data set on Raji [2], 72.5% with Raji [3] and 100% in the data set on Raji [4]. Further, in data set [5], the viability at 1000 molar ratio worked out at 70%. For the same compound, the viability at 500 molar ratio in data set [6] was 80%. Further, in data set [7], the viability at 100 molar ratio came out at 80%. The viability at 10 molar ratio in data set [8] was found to be 80%.

`O=C(O[C@@H]1Cc2c(O)cc(O)cc2O[C@@H]1c1cc(O)c(O)c(O)c1)c1cc(O)c(O)c(O)c1` [EPIGALOCATECHIN GALLATE]: the EBV-EA activation relative to control (%) was determined as 6.4% with Raji [1], 34.9% in the data set on Raji [2], 68.1% in the data set on Raji [3] and 87.7% with Raji [4]. In addition, the viability at 1000 molar ratio in data set [5] was 70%. Also, the viability at 500 molar ratio in data set [6] is 80%. The viability at 100 molar ratio in data set [7] was 80%. Moreover, the viability at 10 molar ratio in data set [8] came out at 80%.
